# This is one part of a sample in which hits are shown more often than they occur.
# MDM2 E3 inh: blocks human Mdm2 ubiquitin ligase activity. cell-based MDM2 ubiquitination luciferase reporter, 2 h; 0 = plate control, 100 = twice control, blank-subtracted. signal enhancement, % at 5 µM. hit rate 0.11% among 210,000. AID 1230;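 active means signal enhancement of 30% or more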;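 further: luminescence tracks abundance of the self-degrading MDM2-luciferase fusion protein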
# Target sequence (Q00987 whole entry, looked up, the tested form may be a part): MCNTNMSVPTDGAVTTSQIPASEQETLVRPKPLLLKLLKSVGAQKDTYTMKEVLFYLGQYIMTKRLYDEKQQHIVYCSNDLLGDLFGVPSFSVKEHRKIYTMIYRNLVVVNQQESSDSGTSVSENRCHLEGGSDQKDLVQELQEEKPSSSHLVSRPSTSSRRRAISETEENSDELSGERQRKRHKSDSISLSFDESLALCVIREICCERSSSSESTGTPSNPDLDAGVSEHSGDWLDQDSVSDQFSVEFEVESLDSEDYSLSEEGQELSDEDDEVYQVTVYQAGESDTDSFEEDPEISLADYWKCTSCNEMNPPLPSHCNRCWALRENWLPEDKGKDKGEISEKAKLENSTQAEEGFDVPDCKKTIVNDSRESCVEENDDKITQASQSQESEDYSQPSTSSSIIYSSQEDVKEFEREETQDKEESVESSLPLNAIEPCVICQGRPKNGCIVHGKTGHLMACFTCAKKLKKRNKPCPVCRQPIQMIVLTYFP
#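 Material: stable MDM2–luciferase fusion reporter cells / Quantity: 2000 cells/well / Dosing: single 5 µM compound dose, 0.2% final DMSO / Buffer or medium: DMEM / Schedule: 4 h cell settling then 2 h compound exposure, 37 °C / Detection: luminescence with SteadyLite reagent, 15 min at room temperature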
# S1P3 antag: antagonists of human S1P3 receptor; AID 485; Q99500; hit rate 0.27% among 170,000; inhibition, % at 4.98 µM; CHO S1P3 NFAT-BLA reporter, FRET fluorescence, antagonist mode;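 active means inhibition above the plate cutoff, the mean inhibition of test wells on that plate plus 3 SD, cut at about 28% in these data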;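 further: cells challenged with S1P at its EC80 of 0.8 µM; blue over green emission ratio from cleaved BLA substrate after 4 h stimulation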
# Lmaj promast: reduces viability of Leishmania major promastigotes; resazurin fluorescence viability; inhibition, % at 10 µM; hit rate 9% among 200,000; in the data active means inhibition above about 50%;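 further: promastigotes grown with compound for 44 hours at 28 °C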
# S1P4 antagonist: blocks the human S1P4 receptor. O95977. S1P4-expressing cells, antagonist mode, reporter read-out. inhibition, % at 4.98 µM. hit rate 0.26% among 220,000; in the data active means inhibition above about 29%
# S1P4 ag: agonists of human S1P4 receptor; S1P4-expressing cell line, agonist reporter assay; activation, % at 4.98 µM; AID 1509; hit rate 0.35% among 220,000; in the data active means activation above about 11%
# Hits are given with their value; . = inactive; / = no result shown.
SMILES,MDM2 E3 inh,S1P3 antag,Lmaj promast,S1P4 antagonist,S1P4 ag
Cc1c(-c2ccnc3cc(C(=O)O)nn23)cnn1C,.,.,.,.,.
Oc1c(CN2CCOCC2)cc(COCc2ccccc2)c2cccnc12,.,.,100,.,.
O=C(N/N=C/c1ccc(Br)cc1)c1ccccc1-n1cccc1,.,/,65.3,.,.
CCCc1nc2ccc(NC(=O)c3cccs3)cc2c(=O)n1Cc1ccccc1Cl,.,.,50,.,.
CCOc1ccccc1OCCCCN1CCCC1,.,.,.,.,.
CC(C)c1ccc(S(=O)(=O)c2cn(Cc3ccc(F)cc3)c3cc4c(cc3c2=O)OCO4)cc1,.,.,98.1,.,.
CCCCOc1ccccc1C1C(C(=O)OC)=C(C)N(C)C(C)=C1C(=O)OC,/,.,87.7,.,.
O=C(NNc1c2ccccc2nc2ccccc12)c1ccccc1O,.,.,.,.,.
CN(C)c1ccc(C2CC(c3cccc(NS(C)(=O)=O)c3)=NN2C(=O)c2ccccc2)cc1 (stereo not given),.,.,60,.,.
COc1ccc(S(=O)(=O)NCC(c2cccnc2)N2CCN(C)CC2)cc1C (stereo not given),.,.,.,.,.
COC(Cc1n[nH]c(=S)n1-c1ccc(Cl)cc1)OC,.,/,.,.,.
COc1cnc(-c2ccccn2)nc1Oc1ccc(Cl)cc1,.,/,71,.,.
CC(C)CC(=O)c1c[nH]c(C(=O)N2CCN(Cc3ccccc3)CC2)c1,.,.,.,.,.
Cc1ccc2nsnc2c1NC(=O)COc1ccccc1F,.,.,.,.,.
CCCC(CCC)C(=O)NC1CCN(Cc2ccccc2)CC1,.,.,88.0,.,.
CC1=C/C(=N\OS(=O)(=O)c2ccccc2)C(C)=CC1=O,.,/,100,.,.
C[N+](C)(C)C(Cc1c[nH]c2ccccc12)C(=O)[O-] (stereo not given),.,/,/,/,/
COc1ccccc1NS(=O)(=O)c1cc(NC(=O)C(C)C)ccc1N1CCCCC1,.,.,.,.,.
COc1ccc(C(CC(=O)c2ccccc2)CC(=O)c2ccccc2)cc1OC,.,.,50.8,.,.
Cn1c(/C=N/c2nc3ccccc3[nH]2)nc2ccccc21,.,.,100.4,.,.
CCOC(=O)N1CCC(Nc2cccc(SC)c2)CC1,.,.,96,.,.
Cc1cc(NC(=O)c2cc3n(n2)C(C(F)(F)F)CC(c2ccc(Cl)c(Cl)c2)N3)no1 (stereo not given),.,54.7,.,.,.
O=C(CCSc1ccccc1)N1CCOCC1,.,.,.,.,.
CCc1nnc(NC(=O)CCN(c2cc(C)cc(C)c2)S(=O)(=O)c2ccc(Cl)cc2)s1,.,.,79,.,.
COCCNC(=S)NNc1ccccc1[N+](=O)[O-],.,.,.,.,.
SMILES,MDM2 E3 inh,S1P3 antag,Lmaj promast,S1P4 antagonist,S1P4 ag
COc1ccc(NC(=O)COc2ccc(N(C)S(=O)(=O)c3ccc(C)cc3)cc2)cc1,.,.,.,.,.
Cc1ccc(S(=O)(=O)N(CC(=O)O)Cc2ccccc2F)cc1,.,.,.,.,.
COc1ccc(S(=O)(=O)NCCOc2cccc3cccnc23)cc1OC,.,.,.,.,.
O=S(=O)(NCCc1cn2ccccc2n1)c1ccc2c(c1)CCCC2,/,.,.,.,.
COc1ccc(C)cc1S(=O)(=O)N(CC(=O)Nc1cccc([N+](=O)[O-])c1)c1ccc(C)c(C)c1,.,.,50,.,.
CC(=O)Nc1ccc(C(=O)OCC(=O)N(Cc2ccccc2)C(C)(C)C)cc1,.,/,66.5,.,.
CCCCN(C)C(=O)CC(NS(=O)(=O)c1ccc(NC(C)=O)cc1)C(C)C (stereo not given),.,.,50.2,.,.
CC1(C(=O)OCC(=O)c2c[nH]c3ccccc23)CC1(Cl)Cl (stereo not given),.,/,.,.,.
CN1CCC(NC(=S)Nc2cccc([N+](=O)[O-])c2)CC1,.,.,.,.,.
O=C(CSc1ncnc2scc(-c3ccccc3)c12)N1CCN(c2ccccc2F)CC1,.,.,55,.,.
CS(=O)(=O)N(CC(=O)Nc1ccc2c(c1)OCCO2)Cc1ccc(Cl)cc1,.,.,96,.,.
CC(=O)c1cccc(NC(=O)c2ccco2)c1,.,.,.,.,.
O=C1C2C(c3ccccc3)C=CC(c3ccccc3)C2C(=O)N1CCO (stereo not given),/,.,.,.,.
O=C(CN1CCOc2ccccc21)NC1CCN(Cc2ccccc2)CC1,.,.,78,.,.
CCc1ccc(N2C(=O)CC(Cn3nc(C)cc3C)C2=O)cc1 (stereo not given),.,.,/,.,.
COc1ccc(S(=O)(=O)N2CCN(S(=O)(=O)c3ccc4c(c3)OCCO4)CC2)cc1C,.,.,61,.,.
COc1ccc(N2CCN(C(=O)CCCN3C(=O)c4cccc5cccc(c45)C3=O)CC2)cc1,.,/,98.4,.,.
COc1cc(OC)cc(C(=O)N[C@@H](CCSC)c2nc3ccccc3[nH]2)c1,.,.,.,.,.
O=C(CNC(=O)c1ccccc1)N/N=C/c1cc(Br)ccc1O,/,.,80.4,.,.
O=S(=O)(c1ccc2c(c1)OCCO2)N1CCN(Cc2ccc3c(c2)OCO3)CC1,.,.,73,.,.
COc1ccc(NC(=O)CSc2ccccc2)c([N+](=O)[O-])c1,.,.,.,.,.
CCCCN(CC)S(=O)(=O)N1CCC(C(=O)NCc2ccc(F)cc2)CC1,.,.,.,.,.
CN(C)c1nc(-c2ccccc2)c2cnn(Cc3ccccc3)c2n1,.,.,63,.,.
Cc1ccc(S(=O)(=O)N(C)C)cc1[N+](=O)[O-],.,.,/,.,.
COC(=O)C1=C(C)N(C2CCCCC2)C(=O)/C1=C\c1cccs1,.,.,.,.,.
SMILES,MDM2 E3 inh,S1P3 antag,Lmaj promast,S1P4 antagonist,S1P4 ag
Cc1ccc(S(=O)(=O)Nc2cc(C(C)C)c(O)cc2C)cc1,.,/,76,.,.
Cc1ccc(Cl)cc1N1CCN(Cc2nc3ccsc3c(=O)[nH]2)CC1,.,/,.,.,.
Fc1ccc(Cn2nnnc2CN2CCN(C3CCCCC3)CC2)cc1,.,.,86.1,.,.
O=C(NC(c1ccc(Cl)cc1)c1c(O)ccc2ccccc12)c1ccccc1 (stereo not given),.,.,99.2,.,.
Cc1ccc(CNC(=O)C2CCCN(S(=O)(=O)c3c(C)noc3C)C2)cc1 (stereo not given),.,/,.,.,.
Cc1noc(/C=C/c2cccs2)c1S(=O)(=O)N1CCC(C(=O)NCCCN2CCCC(C)C2)CC1 (stereo not given),/,.,96,.,.
Cc1ccc2nc(/C(C#N)=C\c3ccc(Oc4ccc([N+](=O)[O-])cn4)cc3)[nH]c2c1,.,.,99,.,.
COc1ccc(OCCCN2CCCC(C)C2)cc1 (stereo not given),.,.,97,.,.
COc1ccc(CCNC(=S)NC2CCN(Cc3ccccc3)CC2)cc1OC,.,.,.,.,.
CCOC(=O)c1cnc(-n2nc(C)cc2C)nc1NC1CCCCC1,.,.,100,.,.

# Screening data: PubChem BioAssay, several laboratories
